18 molecules from ChEMBL document CHEMBL1781970, “Synthesis and antiproliferative evaluation of 23-hydroxybetulinic acid derivatives” (Eur J Med Chem, 2011) can be followed below.

pIC50: −log10 of the molar value.

Format in all cases: functional, cell-based
The subject of one test is HeLa. The test is described as follows: Antiproliferative activity against human HeLa cells after 72 hrs by MTT assay. In outline: (§1)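 Cells grown in RPMI 1640 with 10% FBS and 1% penicillin-streptomycin at 37 °C, 5% CO2, then seeded overnight in 96-well plates. Test compounds were dissolved in DMSO (doxorubicin control in PBS) and given at various concentrations for 72 h at 37 °C. MTT (5 mg/mL in PBS) was added for 4 h and OD read at 570 nm. IC50 was taken from dose-response curves; mean ± SD, ≥3 independent experiments.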

For a further test, the system named is MCF7. The test is described as follows: Antiproliferative activity against human MCF7 cells after 72 hrs by MTT assay. To be noted: MCF7, 72 h. In outline:
as §1
In general terms: Formazan colour is commonly taken as a measure of viable cells.

Another test has as its system HepG2. The experiment in a line: Antiproliferative activity against human HepG2 cells after 72 hrs by MTT assay. The note with it: HepG2, 72 h. In outline:
as §1

For a further test, the system named is B16. The experiment in a line: Antiproliferative activity against mouse B16 cells after 72 hrs by MTT assay. The note with it: B16, 72 h. In outline: as §1
Another test relates to A-375. The experiment in a line: Antiproliferative activity against human A375 cells after 72 hrs by MTT assay. The note with it: A-375, 72 h. In outline: as §1

`C=C(C)[C@@H]1CC[C@]2(C(=O)NCCCCn3nnc(-c4ccccn4)n3)CC[C@]3(C)[C@H](CC[C@@H]4[C@@]5(C)CC[C@H](OC(C)=O)[C@@](C)(COC(C)=O)[C@@H]5CC[C@]43C)[C@@H]12`: the negative logarithm of the IC50 (pIC50) (commonly the negative decadic logarithm of the IC50, by convention in mol/L) was 4.75 with HeLa; 4.79 in the test with MCF7; 5.41 with HepG2; 5.32 in the test with B16; 5.74 in the test on A-375.
Consider `C=C(CO)[C@@H]1CC[C@]2(C(=O)OC(C)(C)C)CC[C@]3(C)[C@H](CC[C@@H]4[C@@]5(C)CC[C@H](O)[C@@](C)(CO)[C@@H]5CC[C@]43C)[C@@H]12`, for which the pIC50 in the test with HeLa is 4.51; with MCF7 it was 4.79; in the test with HepG2 it was 4.64; with B16, 4.08; with A-375, 4.37.
As to `C=C(CO)[C@@H]1CC[C@]2(C(=O)N3CCCCC3)CC[C@]3(C)[C@H](CC[C@@H]4[C@@]5(C)CC[C@H](OC(C)=O)[C@@](C)(COC(C)=O)[C@@H]5CC[C@]43C)[C@@H]12`, the pIC50 in the test with HeLa is 4.96; in the test with MCF7, 4.65; in the test on HepG2, 4.95; with B16, 4.19; in the test on A-375, 4.27.
Taken in the same sequence, the figures for `C=C(CO)[C@@H]1CC[C@]2(C(=O)OC(C)C)CC[C@]3(C)[C@H](CC[C@@H]4[C@@]5(C)CC[C@H](OC(C)=O)[C@@](C)(COC(C)=O)[C@@H]5CC[C@]43C)[C@@H]12` were 4.71, 4.76, 4.97, 4.63 and 4.67.
Consider `C=C(C)[C@@H]1CC[C@]2(C(=O)NCC(=O)N[C@@H](Cc3c[nH]c4ccccc34)C(=O)O)CC[C@]3(C)[C@H](CC[C@@H]4[C@@]5(C)CC[C@H](O)[C@@](C)(CO)[C@@H]5CC[C@]43C)[C@@H]12`, for which the pIC50 in the test with HeLa, with MCF7, with HepG2, in the test with B16 and in the test on A-375 was < 4.00 each time.
As for `C=C(C)[C@@H]1CC[C@]2(C(=O)NCC(=O)N[C@@H](C)C(=O)OC)CC[C@]3(C)[C@H](CC[C@@H]4[C@@]5(C)CC[C@H](O)[C@@](C)(CO)[C@@H]5CC[C@]43C)[C@@H]12`, the pIC50 in the test on HeLa is 5.08; in the test with MCF7 it was 5.05; in the test on HepG2 it was 4.92; in the test on B16, 4.95; with A-375 it was 5.30.
Take `C=C(C)[C@@H]1CC[C@]2(C(=O)N3CCC(N4CCCCC4)CC3)CC[C@]3(C)[C@H](CC[C@@H]4[C@@]5(C)CC[C@@H]6OC(=O)OC[C@@]6(C)[C@@H]5CC[C@]43C)[C@@H]12`: the pIC50 was 4.69 in the test on HeLa; 4.76 in the test with MCF7; 4.99 with HepG2; 5.06 in the test with B16; 4.69 in the test on A-375.
`C=C(CO)[C@@H]1CC[C@]2(C(=O)OCC3CCCO3)CC[C@]3(C)[C@H](CC[C@@H]4[C@@]5(C)CC[C@H](O)[C@@](C)(CO)[C@@H]5CC[C@]43C)[C@@H]12` (some centres undefined): the pIC50 in the test with HeLa was 4.10; with MCF7, 4.12; in the test with HepG2, 4.09; with B16, 4.19; in the test on A-375 it was 4.15.
With `C=C(C)[C@@H]1CC[C@]2(C(=O)N3CCOCC3)CC[C@]3(C)[C@H](CC[C@@H]4[C@@]5(C)CC[C@H](OC(C)=O)[C@@](C)(COC(C)=O)[C@@H]5CC[C@]43C)[C@@H]12`, the pIC50 in the test with HeLa is 5.13; in the test on MCF7, 4.58; with HepG2 it was 5.01; with B16, 4.73; in the test on A-375 it was 5.36.
`C=C(C)[C@@H]1CC[C@]2(C(=O)OC/C=C/CO)CC[C@]3(C)[C@H](CC[C@@H]4[C@@]5(C)CC[C@H](OC(C)=O)[C@@](C)(COC(C)=O)[C@@H]5CC[C@]43C)[C@@H]12`: the pIC50 is 4.79 in the test on HeLa; 4.80 with MCF7; 5.13 in the test with HepG2; < 4.00 in the test on B16; 5.24 with A-375.
`C=C(C)[C@@H]1CC[C@]2(C(=O)OCCN3CCOCC3)CC[C@]3(C)[C@H](CC[C@@H]4[C@@]5(C)CC[C@H](OC(C)=O)[C@@](C)(COC(C)=O)[C@@H]5CC[C@]43C)[C@@H]12`: the pIC50 in the test with HeLa is 5.04; in the test with MCF7, 4.01; with HepG2, 4.91; with B16 it was 4.62; in the test with A-375, 5.06.
Take `C=C(C)[C@@H]1CC[C@]2(C(=O)N3CCCCC3)CC[C@]3(C)[C@H](CC[C@@H]4[C@@]5(C)CC[C@H](OC(C)=O)[C@@](C)(COC(C)=O)[C@@H]5CC[C@]43C)[C@@H]12`: the pIC50 was 4.16 with HeLa; < 4.00 in the test with MCF7; 4.18 with HepG2; < 4.00 in the test on B16; < 4.00 with A-375.
Regarding `C=C(C)[C@@H]1CC[C@]2(C(=O)NCC(=O)N3CCC[C@H]3C(=O)OC)CC[C@]3(C)[C@H](CC[C@@H]4[C@@]5(C)CC[C@H](O)[C@@](C)(CO)[C@@H]5CC[C@]43C)[C@@H]12`, the pIC50 was 5.32 in the test with HeLa; 5.12 in the test on MCF7; 5.03 in the test with HepG2; 5.08 in the test with B16; 5.48 in the test with A-375.
On to `C=C(C)[C@@H]1CC[C@]2(C(=O)NCC(=O)N[C@@H](Cc3c[nH]c4ccccc34)C(=O)OC)CC[C@]3(C)[C@H](CC[C@@H]4[C@@]5(C)CC[C@H](O)[C@@](C)(CO)[C@@H]5CC[C@]43C)[C@@H]12`, for which the pIC50 was 4.18 in the test on HeLa; < 4.00 in the test with MCF7; 4.33 with HepG2; 4.35 in the test on B16; < 4.00 in the test with A-375.
Consider `C=C(C)[C@@H]1CC[C@]2(C(=O)NCCN)CC[C@]3(C)[C@H](CC[C@@H]4[C@@]5(C)CC[C@H](OC(C)=O)[C@@](C)(COC(C)=O)[C@@H]5CC[C@]43C)[C@@H]12`, for which the pIC50 is 5.13 with HeLa; 5.41 in the test on MCF7; 5.10 with HepG2; 5.34 with B16; 5.00 with A-375.
In the case of `C=C(C)[C@@H]1CC[C@]2(C(=O)N3CCC(N4CCCCC4)CC3)CC[C@]3(C)[C@H](CC[C@@H]4[C@@]5(C)CC[C@H](OC(C)=O)[C@@](C)(COC(C)=O)[C@@H]5CC[C@]43C)[C@@H]12`, the negative-log IC50 (pIC50) with HeLa was 4.97; in the test with MCF7, 5.16; in the test with HepG2, 4.95; with B16, 5.02; in the test on A-375 it was 5.07.
With `C=C(C)[C@@H]1CC[C@]2(C(=O)N3CCC(N4CCCCC4)CC3)CC[C@]3(C)[C@H](CC[C@@H]4[C@@]5(C)CC[C@H](O)[C@@](C)(CO)[C@@H]5CC[C@]43C)[C@@H]12`, the pIC50 in the test on HeLa was 5.07; with MCF7 it was 5.17; in the test with HepG2, 4.90; in the test with B16 it was 5.24; with A-375, 5.01.
With `COc1cccc2c1C(=O)c1c(O)c3c(c(O)c1C2=O)C[C@@](O)(C(=O)CO)C[C@@H]3O[C@H]1C[C@H](N)[C@H](O)[C@H](C)O1` [DOXORUBICIN], the pIC50 in the test with HeLa was 6.89; in the test on MCF7 it was 6.72; in the test with B16, 6.85; in the test with A-375, 6.89.
